# Screens (PubChem BioAssay)
# Rows were chosen to be rich in hits. Some 2.3% of all compounds tested hit in one or more screens of this group.
# CRFBP-R2 block: blocks CRF-induced signaling of the CRF-BP/CRF-R2 complex. 0.59% of 350,000 active. inhibition, % at 11.8 µM. HEK293 CRF-R2/CRF-BP, CRF-induced calcium fluorescence. AID 588475;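 active = inhibition of the ligand-induced calcium signal above about 50% at the single tested concentration, limit read from the data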
# TPT1 inh: C. albicans TPT1 enzyme inhibition | recombinant caTPT1, FP RNA substrate dephosphorylation | inhibition, % at 5 µM | 0.81% of 300,000 active | AID 1962;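 active = inhibition above the mean of all tested compounds plus 3 SD, set per screening campaign, cut at about 24% in these data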;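 also: plate controls were DMSO alone for no effect and ferristatin control at 100 nM for full effect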
# HNF4A DNA FP: change in binding of human HNF4 alpha to DNA; HNF4a-FITC DNA binding, fluorescence polarization, 1 h; activity change, % at 10 µM; 0.3% of 360,000 active; in the data active = activity change above about 30%, passing the limit was not always enough
# Target sequence (P41235 whole entry, looked up): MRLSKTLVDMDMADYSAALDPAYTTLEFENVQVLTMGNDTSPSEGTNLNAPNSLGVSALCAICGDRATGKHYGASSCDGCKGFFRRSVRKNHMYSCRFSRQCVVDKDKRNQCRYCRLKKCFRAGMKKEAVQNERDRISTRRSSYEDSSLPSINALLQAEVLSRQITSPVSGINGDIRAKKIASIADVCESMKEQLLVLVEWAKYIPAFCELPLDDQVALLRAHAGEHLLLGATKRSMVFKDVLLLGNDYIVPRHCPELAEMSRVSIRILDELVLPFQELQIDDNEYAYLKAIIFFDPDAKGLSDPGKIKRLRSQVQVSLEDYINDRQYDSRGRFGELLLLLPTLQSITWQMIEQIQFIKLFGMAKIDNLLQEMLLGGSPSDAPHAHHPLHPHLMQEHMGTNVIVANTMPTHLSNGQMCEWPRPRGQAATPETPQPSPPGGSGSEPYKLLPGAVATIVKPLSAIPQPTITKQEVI
# Rpn11 block: blocks the human proteasome subunit Rpn11; human 26S proteasome, Ub4-pepOG fluorescence polarization; 20S core pre-blocked with epoxomicin; calls only at 20 µM; 0.59% of 360,000 active;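 active = inhibition at 20 µM, scaled to each plate's controls, above about 33%, limit read from the data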
# CSN inh: CSN deneddylation inhibition. inhibition, % at 12.5 µM. Purified CSN, SCF-Nedd8-OG deneddylation, fluorescence polarization. 0.38% of 360,000 active;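 active = pattern-corrected inhibition above about 35%, with an unprinted fluorescence ratio check between 0.5 and 1.5, limit read from the data, passing the limit was not always enough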;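 also: 0% = enzyme with substrate and 100% = substrate without enzyme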
#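 Schedule: reaction 90 min, room temperature / Assay system: HEK293T-derived human Csn5 enzyme / Input: Csn5 at 0.24 nM final / Measure: inhibition of Csn5 cleavage, % / Control set: substrate-only high control, full reaction low control / Technique: fluorescence polarization of the substrate / Buffer or medium: Tris/NaCl/DTT buffer, pH 7.5 / Reagent: SCFSkp2-Nedd8OG substrate at 10 nM final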
# CRFR2-BP ag: CRF-BP/CRF-R2 complex agonism | HEK293 CRF-R2/CRF-BP, calcium dye fluorescence (FLIPR); percent of saturating CRF peptide response | activation, % at 13.2 µM | 0.46% of 350,000 active | AID 588473;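 active = activation of at least 50%, plus an integration ratio under a set limit after plate pattern correction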;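 also: plate controls were neutral control wells without compound for no effect and CRF at EC100 for full effect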
# * = called active by the depositor; i = inactive; x = not tested or not shown.
SMILES,CRFBP-R2 block,TPT1 inh,HNF4A DNA FP,Rpn11 block,CSN inh,CRFR2-BP ag
COc1cccc(CNc2ccc([N+](=O)[O-])cc2C)c1,58*,-2,4,i,1,-3
CCC(=O)/C=C1/Sc2ccccc2N1CC,-8,-1,8,i,5,-2
Cc1ccc(S(=O)(=O)/N=C2/NC(=O)/C(=C/c3ccccn3)S2)cc1,16,-1,-4,i,6,-1
COc1ccc(/C=C2\SC(=S)N(CC(=O)NCCO)C2=O)cc1,60*,-1,-2,i,-5,1
O=C(COC(=O)C1CC2C=CC1C2)NCc1ccco1 (stereo not given),-6,9,-11,i,35*,-2
Cc1ccc(S(=O)(=O)/N=C(\N)Nc2nc(C)c3ccc(C)cc3n2)cc1,-6,-1,-4,i,4,-2
Cc1nc2ccccn2c1C(=O)CSc1ccccc1,-22,-1,-1,i,-1,-1
O=C1OC(c2ccc(F)cc2)=C/C1=C\c1ccc([N+](=O)[O-])o1,x,44*,x,x,x,x
CCc1ccc(C(=O)CSc2nc(N)cc(=O)[nH]2)cc1,12,1,49*,i,5,0
Cc1ccc(S(=O)(=O)Nc2cc(=O)[nH]c(SCC(=O)Nc3ccccc3C(F)(F)F)n2)cc1,8,0,-1,i,-1,-1
CCOC(=O)c1sc(N)c(C#N)c1CSc1nc2ccc(C)cc2[nH]1,12,11,5,i,5,-1
C=CCSc1nc2[nH]ncc2c(=O)[nH]1,12,-2,1,i,2,2
CCC1OC(=O)C(C)C(OC2C[C@@](C)(OC)C(O)C(C)O2)C(C)C(O[C@@H]2OC(C)CC(N(C)C)C2O)[C@](C)(O)CC(C)C(=NOCOCCOC)C(C)C(O)[C@]1(C)O (stereo not given in full),89*,-3,0,i,1,-1
Cc1nn(C)c(Oc2ccc(Cl)cc2)c1C(=O)O,61*,-3,2,i,-2,-1
Cc1cc([N+](=O)[O-])ccc1NCc1ccco1,59*,-2,-1,i,0,0
O=C(COC(=O)c1ccc2c(c1)OCCO2)Nc1cc(S(=O)(=O)N2CCOCC2)ccc1Cl,2,0,7,i,3,1
COC(=O)c1cc(N2C(=O)C3C4C=CC(CC4)C3C2=O)ccc1Cl (stereo not given),14,-1,-2,i,-1,-2
Clc1cccc(Cc2c(-c3cccc(Br)c3)nc3ccc(Br)cn23)c1,x,x,12,i,7,x
COc1cc(/C=C2/C(=O)NN(c3cccc(C)c3)C2=O)ccc1OC(=O)c1ccco1,-234,1,-6,i,-5,54*
O=C(CSc1cccc2cccnc12)N/N=C/c1cccc(O)c1,-2,-3,0,i,-9,-1
COc1ccc(S(=O)(=O)N2Cc3ccccc3CC2C(=O)Nc2nccs2)cc1 (stereo not given),21,-1,-1,i,3,-1
CS(=O)(=O)N(CC(=O)Nc1ccc2c(c1)OCO2)c1ccccc1,12,-2,0,i,0,-2
O=Cc1ccc(N2CCCCCC2)cc1,5,0,1,i,2,0
COc1ccc(N2C(=O)c3cccc4c(N(C)CCO)ccc(c34)C2=O)cc1,-57,x,-35,i,-10,77*
COc1ccc(N2CCN(C(=O)c3csc4ccccc34)CC2)cc1,119*,-2,1,i,2,-3
COc1cccc2c(=O)n(CC(=O)N3CCc4ccccc43)ccc12,-55,0,2,i,-2,72*
O=S(=O)(NC1CC1)c1ccc(S(=O)(=O)N2CCc3ccccc32)cc1,-13,1,-1,i,-2,-1
COc1ccc(Oc2c(OC)cc(NCc3ccc(CN)cc3)c3ncccc23)cc1,10,x,-40,i,42*,0
CC(C)OC(=O)c1ccc(NC(=O)c2ccccc2)cc1,-63,-2,-2,i,10,9
COc1ccc(C=C2NC(=S)NC2=O)cc1,-12,x,2,i,4,-1
